Experimental data taken from ChEMBL document CHEMBL4665829, “Synthesis, Structure-Activity Relationship, and Antimalarial Efficacy of 6-Chloro-2-arylvinylquinolines” (J Med Chem, 2020).
Calls of active or inactive are those of the source. The rule behind the calls is not given here.

Tests used:
[1] = Drug level in mouse liver microsomes treated with N1-(6-chloro-2-(4-fluorostyryl)quinolin-4-yl)-N2,N2-dimethylethane-1,2-diamine measured up to 60 mins by LC-MS analysis; format: ADME, Microsome; settings: 1 h
Summary of the method: (§1)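 Microsomal incubations: mouse liver microsomes at 0.5 mg/mL, 1 μM compound, pH 7.4 phosphate, 37 °C, NADPH-regenerating system. The metabolite mixture was analysed by LC–MS after 15, 30 and 60 min.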

[2] = Intrinsic clearance in mouse liver microsomes assessed as parent compound at 1 uM after 60 mins in presence of NADPH by LC-MS analysis; format: ADME, Microsome
Summary of the method: (§2)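 Mouse liver microsomes (0.5 mg/mL final protein) in 0.1 M phosphate, pH 7.4, with compound at 1 μM, 37 °C with shaking. Aliquots were quenched in cold acetonitrile and centrifuged; LC–MS gave parent peak area at 60 min relative to 0 min.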

[3] = Stability of compound in mouse liver microsomes assessed as parent compound remaining at 1 uM after 60 mins in presence of NADPH by LC-MS analysis; format: ADME, Microsome; settings: 1 h; summary of the method: as §2
[4] = Selectivity index, ratio of EC50 for cytotoxicity against human HepG2 cells to antiplasmodial activity against chloroquine-resistant Plasmodium falciparum Dd2; format: toxicity, cell-based; settings: read-out: Ratio EC50
[5] = Resistant index, ratio of EC50 for antiplasmodial activity against chloroquine-resistant Plasmodium falciparum Dd2 to antiplasmodial activity against chloroquine-sensitive Plasmodium falciparum 3D7; format: functional
HepG2 = experiment: Cytotoxicity against human HepG2 cells assessed as reduction in cell viability after 48 hrs by MTS assay; format: cell-based; settings: HepG2, 48 h
Summary of the method: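 HepG2 cells were seeded at 2250 per well and grown 24 h at 37 °C, 5% CO₂. Serial dilutions starting at 25 μM were added for a further 48 h. MTS was then added for 3 h at 37 °C and absorbance read at 490 nm. EC₅₀ came from nonlinear dose–response fits.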

[6] = Half life in mouse liver microsomes at 1 uM after 60 mins in presence of NADPH by LC-MS analysis; format: ADME, Microsome; settings: 1 h; summary of the method: as §2
Plasmodium falciparum [7] = experiment: Antiplasmodial activity against chloroquine-sensitive Plasmodium falciparum 3D7 infected in human erythrocytes assessed as reduction in microbial growth after 72 hrs by SYBR green I staining based fluorescence assay; format: functional, organism-based; settings: 3D7, Erythrocyte
Summary of the method: (§3)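 SYBR Green I assay: twofold serial dilutions on P. falciparum cultures at 1% parasitemia, 1% hematocrit, 37 °C, 5% CO₂, 72 h, max 0.1% DMSO. DMSO and CQ as growth and inhibition controls. Plates frozen at −80 °C, thawed, lysed in Tris/saponin/EDTA/Triton buffer with 0.01% SYBR Green I, 1 h dark at room temperature. Fluorescence read at 485 ex/530 em. EC50 by nonlinear dose–response fit.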

Plasmodium falciparum [8] = experiment: Antiplasmodial activity against chloroquine-resistant Plasmodium falciparum Dd2 infected in human erythrocytes assessed as reduction in microbial growth after 72 hrs by SYBR green I staining based fluorescence assay; format: functional, organism-based; settings: Dd2, Erythrocyte; summary of the method: as §3
[9] = Drug level in mouse liver microsomes treated with 6-chloro-N-(4-morpholinobutyl)-2-(2-(pyridin-4-yl)vinyl)quinolin-4-amine measured up to 60 mins by LC-MS analysis; format: ADME, Microsome; settings: 1 h; summary of the method: as §1
[10] = Drug level in mouse liver microsomes treated with N1,N1-diethyl-N4-(6-methoxy-2-(4-nitrostyryl)quinolin-4-yl)pentane-1,4-diamine measured up to 60 mins by LC-MS analysis; format: ADME, Microsome; settings: 1 h; summary of the method: as §1
Plasmodium falciparum [11] = experiment: Parasiticidal activity against chloroquine-resistant Plasmodium falciparum Dd2 infected in RBC assessed as reduction in parasitemia at 6.6 nM incubated for 48 hrs followed by compound washout and then incubated for 96 hrs by Giemsa staining based microscopic analysis; format: functional, organism-based
Summary of the method: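 Controls: 0.15% DMSO, DHA 50 nM, atovaquone 6.6 nM. Drug removed by three RPMI washes, then parasitemia followed daily for 96 h by Giemsa thin smears. Three independent biological replicates.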

Plasmodium falciparum [12] = experiment: Antiplasmodial activity against late trophozoite synchronized chloroquine-resistant Plasmodium falciparum Dd2 reduction in microbial growth at 6.6 nM measured after 12 hrs by YOYO-1 staining-based flow cytometric analysis; format: functional, organism-based
Summary of the method: (§4)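 Dd2 cultures tightly synchronized by magnetic separation and sorbitol were dosed at 5 × EC50 at 6, 18, 30 or 42 h post-invasion. Controls: DHA 50 nM, atovaquone 6.6 nM, DMSO 0.1%. Sampled every 12 h for Giemsa thin smears and for flow cytometry: glutaraldehyde/paraformaldehyde fixation, Triton permeabilization, RNAse, 500 nM YOYO-1, 500,000 events/sample. Three independent biological replicates.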

Plasmodium falciparum [13] = experiment: Antiplasmodial activity against late trophozoite synchronized chloroquine-resistant Plasmodium falciparum Dd2 reduction in microbial growth at 6.6 nM measured after 12 hrs by Giemsa staining-based microscopic analysis; format: functional, organism-based; summary of the method: as §4

Row | SMILES | CLH [2] | Stabilty [3] | selectivity ratio [4] | Ratio EC50 [5] | EC50 (HepG2) | t1/2 [6] | EC50 (Plasmodium falciparum [7]) | EC50 (Plasmodium falciparum [8]) | further results
1 | CNCCNc1cc(/C=C/c2ccc(F)cc2)nc2ccc(Cl)cc12 |  |  |  |  |  |  |  |  | Drug uptake [1]: Active
2 | Fc1ccc(/C=C/c2cc(NCCCCN3CCOCC3)c3cc(Cl)ccc3n2)cc1F | 53.7 µL/min/mg | 19.9% | 241 | 0.9 | 10400 nM | 25.8 min | 27.6 nM | 25.5 nM | 
3 | Fc1ccc(/C=C/c2cc(NCc3ccccn3)c3cc(Cl)ccc3n2)cc1 | 21.2 µL/min/mg | 52.9% | 127 | 0.6 | 19800 nM | 65.3 min | 248 nM | 156 nM | 
4 | FC(F)(F)c1ccc(/C=C/c2cc(NCCCCN3CCOCC3)c3cc(Cl)ccc3n2)cc1 | 21.4 µL/min/mg | 52.7% | 332 | 0.4 | 10200 nM | 64.9 min | 73.8 nM | 30.7 nM | 
5 | NCCCCNc1cc(/C=C/c2ccncc2)nc2ccc(Cl)cc12 |  |  |  |  |  |  |  |  | Drug uptake [9]: Active
6 | OCCNCCCCNc1cc(/C=C/c2ccncc2)nc2ccc(Cl)cc12 |  |  |  |  |  |  |  |  | Drug uptake [9]: Active
7 | CN(C)CCNc1cc(/C=C/c2cccc(F)c2)nc2ccc(Cl)cc12 | 32.1 µL/min/mg | 38.2% | 810 | 0.3 | 4780 nM | 43.2 min | 23 nM | 5.9 nM | 
8 | NCCNc1cc(/C=C/c2ccc(F)cc2)nc2ccc(Cl)cc12 |  |  |  |  |  |  |  |  | Drug uptake [1]: Active
9 | CCN(CC)CCCC(C)Nc1cc(/C=C/c2ccc([N+](=O)[O-])cc2)nc2ccc(O)cc12 (stereo not given) |  |  |  |  |  |  |  |  | Drug uptake [10]: Active
10 | O=C1C(O)=C([C@H]2CC[C@H](c3ccc(Cl)cc3)CC2)C(=O)c2ccccc21 |  |  |  |  |  |  |  |  | Activity (Plasmodium falciparum [11]): Active; Activity (Plasmodium falciparum [12]): inactive; Activity (Plasmodium falciparum [13]): inactive
